The values that follow come from publication PMC3059335 (Investigational New Drugs, 2010).

Series [1] can be described thus: pharmacokinetics of continuous infusion cilengitide. The series is classed as in vivo, human. In short, it runs like this: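 Test compound given as fixed-dose continuous IV infusion (1–40 mg/hr) via venous access port, diluted in 0.9% NaCl or 5% dextrose; bag changed weekly. Heparinised blood (10 mL) taken day 1 pre-dose and 2 h post-start, then weekly for 4 weeks before and 2 h after bag change. Plasma frozen at −80°C, run in duplicate by HPLC-MS/MS. Steady-state concentration, Vss and clearance reported as mean and SD; Vd assumes 4-h half-life.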

For series [2], the system named is patients with solid tumors. In words: toxicity monitoring of continuous infusion cilengitide. In kind it is in vivo.
Series [3] deals with patients with solid tumors. In words: tumor response, radiographic tumor assessment every 8 weeks. In kind it is in vivo, human. In short, it runs like this:
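Patients received continuous IV infusion at fixed dose levels of 1, 2, 4, 8, 12, 18, 27 or 40 mg/hr, with the infusion bag replaced weekly; 4-week cycles without a break. Tumors assessed every 8 weeks (every two cycles). Patients with DLT continued at the next lower dose if toxicities had resolved to grade ≤1 and disease had not progressed.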

Series [4] concerns αvβ3 and αvβ5-mediated cell adhesion. The following applies: read-out: IC50, inhibition of αvβ3 and αvβ5-mediated cell adhesion; cited from earlier work.
For series [5] the following is noted: human, cited from earlier work.
Series [6] relates to patients with advanced solid tumours. The conditions noted are these: phase I testing of doses up to 2400 mg/m^2 twice weekly; cited from earlier work.

The IC50 is the concentration at which inhibition is half-maximal. Regarding `CC(C)[C@H]1C(=O)N[C@@H](CCCNC(=N)N)C(=O)NCC(=O)N[C@@H](CC(=O)O)C(=O)N[C@H](Cc2ccccc2)C(=O)N1C` [cilengitide], the “cilengitide clearance, range calculated in our study” value in series [1] (continuous infusion 1-40 mg/hr, range across dose levels) was 55 – 88 mL/min/m^2. Also, the “accumulation of cilengitide in the plasma over time” value in series [1] (continuous infusion, weekly sampling in cycle 1) is listed as “no evidence of accumulation”. In addition, the “maximum tolerated dose (MTD)” value in series [2] (continuous infusion, doses up to 40 mg/hr) was “not reached”. Moreover, in series [2] (in vivo), the treatment-related hypertension result is “did not occur in any patients”. The same compound returned a maximum feasible dose in series [2] (in vivo, iv) of 40 mg/h. Besides, the objective responses entry in series [3] (17 of the 35 patients assessed at the end of cycle 2) is “No objective responses were observed”. Further, the “relationship between dose level or steady state concentration (Css) and change in tumor size after two cycles” value in series [3] (data not shown) is “no significant relationship”. The “median duration of stable disease” value in series [3] (two patients, cycle = 4 weeks) was 3.5 cycles. The IC50 in series [4] is around 1 µM. For the same compound, in series [5] (in vivo), the clearance is recorded as 34-66 mL/min/m^2 and the plasma half-life was 3 to 5 h. The “metabolism, drug accumulation, or enterohepatic circulation” value in series [5] (intermittent dosing) was “no evidence of metabolism, drug accumulation, or enterohepatic circulation”. In series [6], the maximally tolerated dose entry is reported as “not reached”.
